Where a SMILES comes first, the peptide text is derived from it. [ ]: non-standard residue; d: D form. Tic = O=C(O)[C@@H]1Cc2ccccc2CN1; dTic = O=C(O)[C@H]1Cc2ccccc2CN1; 2Thi = N[C@@H](Cc1cccs1)C(=O)O
Experiments:
[1] = biological target: Melanocyte-stimulating hormone receptor (Mus musculus, UniProt Q01727); assay: In vitro activation of mouse recombinant Melanocortin-1 receptor.
Method in brief: (§1)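 HEK-293 cells stably expressing the mouse receptor (calcium phosphate transfection, G418 1 mg/mL selection) were transfected with a CRE/β-galactosidase reporter. Lysates were read with ONPG at 37 °C (OD405), normalized to protein (OD595) and forskolin. EC50 came from nonlinear least-squares fitting, duplicate experiments in quadruplet.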

[2] = biological target: T1, Melanocortin receptor 3 (Mus musculus, UniProt P33033); assay: In vitro activation of mouse recombinant Melanocortin-3 receptor.; method in brief: as §1
T1 sequence (P33033 whole entry): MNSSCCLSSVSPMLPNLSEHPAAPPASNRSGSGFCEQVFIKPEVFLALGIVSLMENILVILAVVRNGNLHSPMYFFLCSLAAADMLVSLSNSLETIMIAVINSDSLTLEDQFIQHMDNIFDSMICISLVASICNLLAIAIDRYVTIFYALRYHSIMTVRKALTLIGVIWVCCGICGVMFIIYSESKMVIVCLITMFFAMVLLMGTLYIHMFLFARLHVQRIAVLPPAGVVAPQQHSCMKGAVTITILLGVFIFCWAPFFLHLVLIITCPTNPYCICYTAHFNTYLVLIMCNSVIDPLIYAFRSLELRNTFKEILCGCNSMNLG

[3] = biological target: Melanocortin receptor 5 (Mus musculus, UniProt P41149); assay: In vitro activation of mouse recombinant Melanocortin-5 receptor.; method in brief: as §1
Sequence of Melanocortin receptor 5 (P41149 whole entry): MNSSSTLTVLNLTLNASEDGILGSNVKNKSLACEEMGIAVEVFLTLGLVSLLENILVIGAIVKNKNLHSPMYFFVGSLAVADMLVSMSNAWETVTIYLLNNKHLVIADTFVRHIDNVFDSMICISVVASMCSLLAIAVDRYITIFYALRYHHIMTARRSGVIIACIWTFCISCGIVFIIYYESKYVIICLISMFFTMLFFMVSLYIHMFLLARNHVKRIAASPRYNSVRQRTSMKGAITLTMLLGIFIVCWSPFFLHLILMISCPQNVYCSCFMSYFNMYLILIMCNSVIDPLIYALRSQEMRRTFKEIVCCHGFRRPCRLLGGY

[4] = biological target: Melanocortin receptor 4 (Mus musculus, UniProt P56450); assay: In vitro activation of mouse recombinant Melanocortin-4 receptor.; method in brief: as §1
Sequence of Melanocortin receptor 4 (P56450 whole entry): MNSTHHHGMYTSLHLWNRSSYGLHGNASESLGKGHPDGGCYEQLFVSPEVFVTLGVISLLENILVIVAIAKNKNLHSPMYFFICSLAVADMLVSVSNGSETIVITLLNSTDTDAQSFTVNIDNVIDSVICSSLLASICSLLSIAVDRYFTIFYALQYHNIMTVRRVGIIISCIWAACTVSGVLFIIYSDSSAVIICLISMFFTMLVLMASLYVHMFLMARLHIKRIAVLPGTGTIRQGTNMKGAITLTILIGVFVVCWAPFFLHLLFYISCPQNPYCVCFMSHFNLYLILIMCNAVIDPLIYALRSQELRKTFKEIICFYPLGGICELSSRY

[5] = biological target: T1, Melanocortin receptor 3; assay: Agonist activity of compound in mouse Melanocortin-3 receptor (mMC3R); Slight agonist; type: functional
Method in brief: as §1, with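 “reporter. At 48 h they were stimulated for 6 h with peptide (10^-4–10^-12 M) or forskolin (10^-4 M) in DMEM with 0.1 mg/mL BSA and 0.1 mM IBMX.” for “reporter.”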

Sequence of Melanocyte-stimulating hormone receptor (Q01727 whole entry): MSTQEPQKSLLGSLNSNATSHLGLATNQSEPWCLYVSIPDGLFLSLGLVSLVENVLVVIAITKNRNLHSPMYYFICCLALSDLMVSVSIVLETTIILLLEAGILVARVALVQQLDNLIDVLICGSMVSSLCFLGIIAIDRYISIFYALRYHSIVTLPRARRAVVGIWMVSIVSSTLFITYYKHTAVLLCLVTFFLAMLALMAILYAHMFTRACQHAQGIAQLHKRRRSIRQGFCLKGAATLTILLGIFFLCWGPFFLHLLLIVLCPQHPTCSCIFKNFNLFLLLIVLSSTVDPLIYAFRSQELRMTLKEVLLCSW

Structure (SMILES) | EC50 [1] [nM] | EC50 [2] [nM] | EC50 [3] [nM] | EC50 [4] [nM] | EC50 [5]
CC(=O)N[C@@H](Cc1ccncc1)C(=O)N[C@H](Cc1ccccc1)C(=O)N[C@@H](CCCN=C(N)N)C(=O)N[C@@H](Cc1c[nH]c2ccccc12)C(N)=O | 176 | 2270 | 92.5 | 128 | 
CC(=O)N[C@@H](Cc1cccnc1)C(=O)N[C@H](Cc1ccccc1)C(=O)N[C@@H](CCCN=C(N)N)C(=O)N[C@@H](Cc1c[nH]c2ccccc12)C(N)=O | 1150 |  | 400 | 887 | Partial agonist
CC(=O)N[C@@H](Cc1ccccc1)C(=O)N[C@H](Cc1ccccc1)C(=O)N[C@@H](CCCNC(=N)N)C(=O)N[C@@H](Cc1c[nH]c2ccccc12)C(N)=O | 503 | 11900 | 143 | 70.6 | 
CC(=O)N[C@H](Cc1ccc2ccccc2c1)C(=O)N[C@H](Cc1ccccc1)C(=O)N[C@@H](CCCNC(=N)N)C(=O)N[C@@H](Cc1c[nH]c2ccccc12)C(N)=O | 7100 | > 100000 | 2240 | 1500 | 
CC(=O)N[C@H](Cc1ccccc1)C(=O)N[C@H](Cc1ccccc1)C(=O)N[C@@H](CCCNC(=N)N)C(=O)N[C@@H](Cc1c[nH]c2ccccc12)C(N)=O | 11500 | > 100000 | 2980 | 2170 | 
CC(=O)N[C@@H](C)C(=O)N[C@H](Cc1ccccc1)C(=O)N[C@@H](CCCN=C(N)N)C(=O)N[C@@H](Cc1c[nH]c2ccccc12)C(N)=O | 1800 | 9000 | 300 | 1000 | 
CC(=O)N[C@@H](Cc1csc2ccccc12)C(=O)N[C@H](Cc1ccccc1)C(=O)N[C@@H](CCCN=C(N)N)C(=O)N[C@@H](Cc1c[nH]c2ccccc12)C(N)=O | 4400 | 19800 | 381 | 211 | 
CC(=O)N[C@H](Cc1c[nH]c2ccccc12)C(=O)N[C@H](Cc1ccccc1)C(=O)N[C@@H](CCCNC(=N)N)C(=O)N[C@@H](Cc1c[nH]c2ccccc12)C(N)=O | 6600 | > 100000 | 1260 | 6200 | 
CC(=O)N[C@@H](Cc1c[nH]c2ccccc12)C(=O)N[C@H](Cc1ccccc1)C(=O)N[C@@H](CCCN=C(N)N)C(=O)N[C@@H](Cc1c[nH]c2ccccc12)C(N)=O | 5400 | 10300 | 507 | 528 | 
CC(=O)N[C@@H](Cc1ccc2ccccc2c1)C(=O)N[C@H](Cc1ccccc1)C(=O)N[C@@H](CCCN=C(N)N)C(=O)N[C@@H](Cc1c[nH]c2ccccc12)C(N)=O | 9500 | 14700 | 606 | 2900 | 
CC(=O)N[C@H](Cc1cnc[nH]1)C(=O)N[C@H](Cc1ccccc1)C(=O)N[C@@H](CCCNC(=N)N)C(=O)N[C@@H](Cc1c[nH]c2ccccc12)C(N)=O |  |  | 138 | 506 | 
CC(=O)NC1(C(=O)N[C@H](Cc2ccccc2)C(=O)N[C@@H](CCCNC(=N)N)C(=O)N[C@@H](Cc2c[nH]c3ccccc23)C(N)=O)CCc2ccccc2C1 (stereo partly specified) | 7730 |  | 2400 | 714 | 
CC(=O)N1CCC[C@H]1C(=O)N[C@H](Cc1ccccc1)C(=O)N[C@@H](CCCN=C(N)N)C(=O)N[C@@H](Cc1c[nH]c2ccccc12)C(N)=O (Ac-P[dF]RW-NH2) | 4250 | 15000 | 684 | 1500 | 
CC(=O)N[C@@H](Cc1cccs1)C(=O)N[C@H](Cc1ccccc1)C(=O)N[C@@H](CCCNC(=N)N)C(=O)N[C@@H](Cc1c[nH]c2ccccc12)C(N)=O (Ac-[2Thi][dF]RW-NH2) | 203 | 2950 | 40.5 | 91.2 | 
CC(=O)N1Cc2ccccc2C[C@H]1C(=O)N[C@H](Cc1ccccc1)C(=O)N[C@@H](CCCNC(=N)N)C(=O)N[C@@H](Cc1c[nH]c2ccccc12)C(N)=O (Ac-[Tic][dF]RW-NH2) | 2600 | 11800 | 369 | 2900 | 
CC(=O)N1Cc2ccccc2C[C@@H]1C(=O)N[C@H](Cc1ccccc1)C(=O)N[C@@H](CCCN=C(N)N)C(=O)N[C@@H](Cc1c[nH]c2ccccc12)C(N)=O (Ac-[dTic][dF]RW-NH2) | 11300 | > 100000 | 12000 | 11700 | 
